The text below walks through data of ChEMBL document CHEMBL1144932, “Design, synthesis, and biological properties of new bis(acridine-4-carboxamides) as anticancer agents” (J Med Chem, 2003).

For assay [1], the species on record is Homo sapiens. In words: In vitro cytotoxic activity against human colon adenocarcinoma (HT-29). The format is functional. The method in brief: (§1)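 HT29 cells were seeded at 2.5 × 10^4 cells/mL of medium and drug solutions were added. Exposure lasted 144 h. IC50 is the drug concentration inhibiting cell growth by 50%. Assays were run in triplicate.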
Assay [2] concerns NCI-H460. In words: Percent growth of lung-NSC NCI-H460 cell line at compound concentration 10e-4 was determined. The format is functional, Homo sapiens. A digest of the protocol:
(§2)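 Cells in the NCI panel were exposed for 48 h to 10^-8, 10^-6 and 10^-4 or 10^-5 M drug. Growth is given as percent of untreated control (100%). Negative values are the percent of cells killed relative to the initial cell number.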

The test system of assay [3] is RPMI-8226. In words: Percent growth of leukemia RPMI-8226 cell line at compound concentration 10e-8 was determined. The format is functional, Homo sapiens. A digest of the protocol: as §2
Assay [4] deals with MCF7. Put plainly: Percent growth of breast MCF-7 cell line at compound concentration 10e-6 was determined. The format is functional, Homo sapiens. A digest of the protocol: as §2
Assay [5] relates to DU-145. In words: Percent growth of prostate DU-145 cell line at compound concentration 10e-6 was determined. The format is functional, Homo sapiens. A digest of the protocol: as §2
The test system of assay [6] is OVCAR-4. Put plainly: Percent growth of ovarian OVCAR-4 cell line at compound concentration 10e-8 was determined. The format is functional, Homo sapiens. The method in brief:
as §2

The test system of assay [7] is SNB-19. Put plainly: Percent growth of CNS SNB-19 cell line at compound concentration 10e-8 was determined. The format is functional, Homo sapiens. The method in brief:
as §2

Assay [8] deals with 786-0. In words: Percent growth of renal 786-0 cell line at compound concentration 10e-4 was determined. The format is functional, Homo sapiens. The method in brief: as §2
For assay [9], the system named is DU-145. In words: Percent growth of prostate DU-145 cell line at compound concentration 10e-8 was determined. The format is functional, Homo sapiens. The method in brief:
as §2

Assay [10] concerns LOX IMVI. In words: Percent growth of melanoma LOX IMVI cell line at compound concentration 10e-4 was determined. The format is functional, Homo sapiens. The method in brief: as §2
The species entered for assay [11] is Homo sapiens. Put plainly: In vitro cytotoxic activity against human colon adenocarcinoma (HT-29). The format is functional. A digest of the protocol: as §1
The test system of assay [12] is LOX IMVI. In words: Percent growth of melanoma LOX IMVI cell line at compound concentration 10e-6 was determined. The format is functional, Homo sapiens. The method in brief:
as §2

Assay [13] relates to SNB-19. In words: Percent growth of CNS SNB-19 cell line at compound concentration 10e-4 was determined. The format is functional, Homo sapiens. A digest of the protocol:
as §2

Assay [14] has as its system OVCAR-4. In words: Percent growth of ovarian OVCAR-4 cell line at compound concentration 10e-4 was determined. The format is functional, Homo sapiens. A digest of the protocol: as §2
Assay [15] relates to MCF7. In words: Percent growth of breast MCF-7 cell line at compound concentration 10e-8 was determined. The format is functional, Homo sapiens. A digest of the protocol:
as §2

In assay [16] the test system is RPMI-8226. In words: Percent growth of leukemia RPMI-8226 cell line at compound concentration 10e-4 was determined. The format is functional, Homo sapiens. The method in brief:
as §2

Assay [17] concerns DU-145. Put plainly: Percent growth of prostate DU-145 cell line at compound concentration 10e-4 was determined. The format is functional, Homo sapiens. A digest of the protocol: as §2
Assay [18] deals with 786-0. In words: Percent growth of renal 786-0 cell line at compound concentration 10e-6 was determined. The format is functional, Homo sapiens. A digest of the protocol:
as §2

In assay [19] the test system is LOX IMVI. Put plainly: Percent growth of melanoma LOX IMVI cell line at compound concentration 10e-8 was determined. The format is functional, Homo sapiens. A digest of the protocol: as §2
Assay [20] deals with RPMI-8226. Put plainly: Percent growth of leukemia RPMI-8226 cell line at compound concentration 10e-6 was determined. The format is functional, Homo sapiens. The method in brief: as §2
The test system of assay [21] is 786-0. In words: Percent growth of renal 786-0 cell line at compound concentration 10e-8 was determined. The format is functional, Homo sapiens. A digest of the protocol:
as §2

For assay [22], the system named is HCT-116. Put plainly: Percent growth of colon HCT116 cell line at compound concentration 10e-8 was determined. The format is functional, Homo sapiens. The method in brief:
as §2

The test system of assay [23] is SNB-19. In words: Percent growth of CNS SNB-19 cell line at compound concentration 10e-6 was determined. The format is functional, Homo sapiens. The method in brief: as §2
For assay [24], the system named is HCT-116. Put plainly: Percent growth of colon HCT116 cell line at compound concentration 10e-6 was determined. The format is functional, Homo sapiens. A digest of the protocol:
as §2

In assay [25] the test system is NCI-H460. Put plainly: Percent growth of lung-NSC NCI-H460 cell line at compound concentration 10e-8 was determined. The format is functional, Homo sapiens. A digest of the protocol: as §2
Assay [26] relates to MCF7. In words: Percent growth of breast MCF-7 cell line at compound concentration 10e-4 was determined. The format is functional, Homo sapiens. A digest of the protocol:
as §2

Assay [27] deals with NCI-H460. Put plainly: Percent growth of lung-NSC NCI-H460 cell line at compound concentration 10e-6 was determined. The format is functional, Homo sapiens. A digest of the protocol: as §2
The test system of assay [28] is OVCAR-4. In words: Percent growth of ovarian OVCAR-4 cell line at compound concentration 10e-6 was determined. The format is functional, Homo sapiens. A digest of the protocol:
as §2

Assay [29] concerns HCT-116. In words: Percent growth of colon HCT116 cell line at compound concentration 10e-4 was determined. The format is functional, Homo sapiens. The method in brief: as §2

For orientation: IC50 means the concentration at which inhibition is half-maximal. A high value points to a need for much substance. For the compound `COc1ccc2nc3c(C(=O)NCCN(C)C)ccc(NCCN(C)C)c3c(O)c2c1`, inhibition in the assay filed under Homo sapiens [1] was half-maximal at 500 nM (IC50).
Consider `COc1ccc2nc3c(C(=O)NCCCN(C)CCCNC(=O)c4ccc(NCCN(C)C)c5c(O)c6cc(OC)ccc6nc45)ccc(NCCN(C)C)c3c(O)c2c1`, for which the Growth in the assay on NCI-H460 [2] was -90%; in the assay with RPMI-8226 [3] it was 4%; in the assay on MCF7 [4] it was 0%; with DU-145 [5], -25%; with OVCAR-4 [6], 38%; with SNB-19 [7], 38%. Moreover, the Growth with 786-0 [8] is reported as -98%; in the assay on DU-145 [9] it was 25%; in the assay with LOX IMVI [10], -73%; with LOX IMVI [12], -2%; in the assay on SNB-19 [13], -85%; in the assay on OVCAR-4 [14], -96%. Also, the Growth with MCF7 [15] was 18%; in the assay with RPMI-8226 [16], -44%; in the assay on DU-145 [17] it was -77%; in the assay with 786-0 [18] it was 1%; in the assay with LOX IMVI [19], 31%; in the assay on RPMI-8226 [20], -36%. The Growth in the assay with 786-0 [21] is 28%; in the assay with HCT-116 [22], 17%; in the assay on SNB-19 [23], 3%; with HCT-116 [24], -23%; in the assay with NCI-H460 [25], 9%; in the assay on MCF7 [26], -85%. In addition, the Growth in the assay with NCI-H460 [27] was -10%; with OVCAR-4 [28] it was -21%; with HCT-116 [29], -97%. This compound also gave an IC50 in the assay filed under Homo sapiens [11] of 2 nM.
